From ChEMBL document CHEMBL3407388, “Synthesis, anticancer activity and molecular docking studies on a series of heterocyclic trans-cyanocombretastatin analogues as antitubulin agents” (2015)

Tests used:
Format in all cases: functional
HL-60(TB) = assay: Cytotoxicity against human HL-60(TB) cells assessed as growth inhibition after 48 hrs by SRB assay; details: HL-60, 48 h
In short: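 NCI 60-cell panel, leukemia subpanel. Five-dose screen at 10-fold dilutions from 10−4 to 10−8 M with 48 h drug exposure. GI50 is the molar concentration giving 50% reduction in net cell growth compared with cell numbers on day 0.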

K562 = assay: Cytotoxicity against human K562 cells assessed as growth inhibition after 48 hrs by SRB assay; details: K562, 48 h
In short: (§1)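 NCI 60-cell panel; compounds passing a single-dose screen (10−5 M, 48 h) were tested at five 10-fold dilutions (10−4 to 10−8 M) with 48 h drug exposure. GI50 is the molar concentration giving 50% reduction in net cell growth relative to cell numbers on day 0.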

MOLT-4 = assay: Cytotoxicity against human MOLT4 cells assessed as growth inhibition after 48 hrs by SRB assay; details: MOLT-4, 48 h; in short: as §1
RPMI-8226 = assay: Cytotoxicity against human RPMI8226 cells assessed as growth inhibition after 48 hrs by SRB assay; details: RPMI-8226, 48 h; in short: as §1
NCI-H226 = assay: Cytotoxicity against human NCI-H226 cells assessed as growth inhibition after 48 hrs by SRB assay; details: NCI-H226, 48 h; in short: as §1
NCI-H23 = assay: Cytotoxicity against human NCI-H23 cells assessed as growth inhibition after 48 hrs by SRB assay; details: NCI-H23, 48 h; in short: as §1
NCI-H460 = assay: Cytotoxicity against human NCI-H460 cells assessed as growth inhibition after 48 hrs by SRB assay; details: NCI-H460, 48 h; in short: as §1
COLO 205 = assay: Cytotoxicity against human COLO205 cells assessed as growth inhibition after 48 hrs by SRB assay; details: COLO 205, 48 h; in short: as §1
HCC 2998 = assay: Cytotoxicity against human HCC2998 cells assessed as growth inhibition after 48 hrs by SRB assay; details: HCC 2998, 48 h; in short: as §1
[1] = Cytotoxicity against human HCT116 cells assessed as growth inhibition after 48 hrs by SRB assay; details: HCT-116, 48 h; in short: as §1
[2] = Cytotoxicity against human HCT15 cells assessed as growth inhibition after 48 hrs by SRB assay; details: HCT-15, 48 h; in short: as §1
HT-29 = assay: Cytotoxicity against human HT-29 cells assessed as growth inhibition after 48 hrs by SRB assay; details: HT-29, 48 h; in short: as §1
KM12 = assay: Cytotoxicity against human KM12 cells assessed as growth inhibition after 48 hrs by SRB assay; details: KM12, 48 h; in short: as §1
SW-620 = assay: Cytotoxicity against human SW620 cells assessed as growth inhibition after 48 hrs by SRB assay; details: SW-620, 48 h
SF-268 = assay: Cytotoxicity against human SF268 cells assessed as growth inhibition after 48 hrs by SRB assay; details: SF-268, 48 h; in short: as §1
SF-295 = assay: Cytotoxicity against human SF295 cells assessed as growth inhibition after 48 hrs by SRB assay; details: SF-295, 48 h; in short: as §1
SF-539 = assay: Cytotoxicity against human SF539 cells assessed as growth inhibition after 48 hrs by SRB assay; details: SF-539, 48 h; in short: as §1
SNB-19 = assay: Cytotoxicity against human SNB19 cells assessed as growth inhibition after 48 hrs by SRB assay; details: SNB-19, 48 h; in short: as §1
SNB-75 = assay: Cytotoxicity against human SNB75 cells assessed as growth inhibition after 48 hrs by SRB assay; details: SNB-75, 48 h
U-251 = assay: Cytotoxicity against human U251 cells assessed as growth inhibition after 48 hrs by SRB assay; details: U-251, 48 h
LOX IMVI = assay: Cytotoxicity against human LOXIMVI cells assessed as growth inhibition after 48 hrs by SRB assay; in short: as §1
MDA-MB-435 = assay: Cytotoxicity against human MDA-MB-435 cells assessed as growth inhibition after 48 hrs by SRB assay; details: MDA-MB-435, 48 h; in short: as §1
SK-MEL-5 = assay: Cytotoxicity against human SK-MEL-5 cells assessed as growth inhibition after 48 hrs by SRB assay; details: SK-MEL-5, 48 h; in short: as §1
[3] = Cytotoxicity against human UACC62 cells assessed as growth inhibition after 48 hrs by SRB assay; details: UACC-62, 48 h
IGROV-1 = assay: Cytotoxicity against human IGROV1 cells assessed as growth inhibition after 48 hrs by SRB assay; details: IGROV-1, 48 h; in short: as §1
[4] = Cytotoxicity against human OVCAR3 cells assessed as growth inhibition after 48 hrs by SRB assay; details: OVCAR-3, 48 h; in short: as §1
[5] = Cytotoxicity against human OVCAR4 cells assessed as growth inhibition after 48 hrs by SRB assay; details: OVCAR-4, 48 h; in short: as §1
[6] = Cytotoxicity against human OVCAR5 cells assessed as growth inhibition after 48 hrs by SRB assay; details: OVCAR-5, 48 h; in short: as §1
[7] = Cytotoxicity against human OVCAR8 cells assessed as growth inhibition after 48 hrs by SRB assay; details: OVCAR-8, 48 h; in short: as §1
[8] = Cytotoxicity against human NCI-ADR-RES cells assessed as growth inhibition after 48 hrs by SRB assay; in short: as §1
SK-OV-3 = assay: Cytotoxicity against human SKOV3 cells assessed as growth inhibition after 48 hrs by SRB assay; details: SK-OV-3, 48 h; in short: as §1
786-0 = assay: Cytotoxicity against human 786-0 cells assessed as growth inhibition after 48 hrs by SRB assay; details: 786-0, 48 h; in short: as §1
A498 = assay: Cytotoxicity against human A498 cells assessed as growth inhibition after 48 hrs by SRB assay; details: A498, 48 h; in short: as §1
CAKI-1 = assay: Cytotoxicity against human Caki1 cells assessed as growth inhibition after 48 hrs by SRB assay; details: CAKI-1, 48 h; in short: as §1
RXF 393 = assay: Cytotoxicity against human RXF393 cells assessed as growth inhibition after 48 hrs by SRB assay; details: RXF 393, 48 h; in short: as §1
SN12C = assay: Cytotoxicity against human SN12C cells assessed as growth inhibition after 48 hrs by SRB assay; in short: as §1
TK-10 = assay: Cytotoxicity against human TK10 cells assessed as growth inhibition after 48 hrs by SRB assay; details: TK-10, 48 h
[9] = Cytotoxicity against human UO31 cells assessed as growth inhibition after 48 hrs by SRB assay; details: UO-31, 48 h
[10] = Cytotoxicity against human PC3 cells assessed as growth inhibition after 48 hrs by SRB assay; details: PC-3, 48 h; in short: as §1
DU-145 = assay: Cytotoxicity against human DU145 cells assessed as growth inhibition after 48 hrs by SRB assay; details: DU-145, 48 h; in short: as §1
MCF7 = assay: Cytotoxicity against human MCF7 cells assessed as growth inhibition after 48 hrs by SRB assay; details: MCF7, 48 h; in short: as §1
MDA-MB-231 = assay: Cytotoxicity against human MDA-MB-231 cells assessed as growth inhibition after 48 hrs by SRB assay; details: MDA-MB-231, 48 h; in short: as §1
BT-549 = assay: Cytotoxicity against human BT549 cells assessed as growth inhibition after 48 hrs by SRB assay; details: BT-549, 48 h; in short: as §1

In the case of `COc1cc(/C(C#N)=C/c2c[nH]c3ccccc23)cc(OC)c1OC`, the GI50 (HL-60(TB)) is reported as 48 nM, the GI50 (K562) is reported as 40 nM and the GI50 (MOLT-4) is reported as 131 nM. For the same compound, the GI50 (RPMI-8226) was 231 nM, the GI50 (NCI-H226) was 194 nM and the GI50 (NCI-H23) was 133 nM. It also gave a GI50 (NCI-H460) of 41 nM, a GI50 (COLO 205) of 474 nM and a GI50 (HCC 2998) of 107 nM. The GI50 [1] was 48 nM, the GI50 [2] was 51 nM and the GI50 (HT-29) was 38 nM. For the same compound, the GI50 (KM12) was 43 nM, the GI50 (SW-620) was 47 nM and the GI50 (SF-268) was 2540 nM. For the same compound, the GI50 (SF-295) was 42 nM, the GI50 (SF-539) was 99 nM and the GI50 (SNB-19) was 76 nM. It also gave a GI50 (SNB-75) of 42 nM, a GI50 (U-251) of 50 nM and a GI50 (LOX IMVI) of 75 nM. It also gave a GI50 (MDA-MB-435) of 24 nM, a GI50 (SK-MEL-5) of 42 nM and a GI50 [3] of 48 nM. The GI50 (IGROV-1) was 417 nM, the GI50 [4] was 33 nM and the GI50 [5] was 338 nM. The GI50 [6] was 10600 nM, the GI50 [7] was 121 nM and the GI50 [8] was 39 nM. For the same compound, the GI50 (SK-OV-3) was 51 nM, the GI50 (786-0) was 90 nM and the GI50 (A498) was 35 nM. For the same compound, the GI50 (CAKI-1) was 58 nM, the GI50 (RXF 393) was 36 nM and the GI50 (SN12C) was 699 nM. It also gave a GI50 (TK-10) of 11.1 µM, a GI50 [9] of 1410 nM and a GI50 [10] of 54 nM. The GI50 (DU-145) was 132 nM, the GI50 (MCF7) was 34 nM and the GI50 (MDA-MB-231) was 245 nM. It also gave a GI50 (BT-549) of 1940 nM.
Compound `COc1ccc2[nH]cc(/C=C(\C#N)c3cc(OC)c(OC)c(OC)c3)c2c1` has a GI50 (HL-60(TB)) of 59 nM, a GI50 (K562) of 44 nM and a GI50 (MOLT-4) of 198 nM. It also gave a GI50 (RPMI-8226) of 241 nM, a GI50 (NCI-H226) of 170 nM and a GI50 (NCI-H23) of 101 nM. It also gave a GI50 (NCI-H460) of 37 nM, a GI50 (COLO 205) of 51 nM and a GI50 (HCC 2998) of 119 nM. The GI50 [1] was 45 nM, the GI50 [2] was 68 nM and the GI50 (HT-29) was 38 nM. For the same compound, the GI50 (KM12) was 44 nM, the GI50 (SW-620) was 46 nM and the GI50 (SF-268) was 2140 nM. The GI50 (SF-295) was 42 nM, the GI50 (SF-539) was 71 nM and the GI50 (SNB-19) was 89 nM. The GI50 (SNB-75) was 43 nM, the GI50 (U-251) was 50 nM and the GI50 (LOX IMVI) was 74 nM. It also gave a GI50 (MDA-MB-435) of 27 nM, a GI50 (SK-MEL-5) of 36 nM and a GI50 [3] of 59 nM. For the same compound, the GI50 (IGROV-1) was 379 nM, the GI50 [4] was 34 nM and the GI50 [5] was 1350 nM. The GI50 [6] was 516 nM, the GI50 [7] was 148 nM and the GI50 [8] was 37 nM. The GI50 (SK-OV-3) was 56 nM, the GI50 (786-0) was 85 nM and the GI50 (A498) was 25 nM. For the same compound, the GI50 (CAKI-1) was 72 nM, the GI50 (RXF 393) was 33 nM and the GI50 (SN12C) was 715 nM. The GI50 (TK-10) was 20.1 µM, the GI50 [9] was 1260 nM and the GI50 [10] was 54 nM. It also gave a GI50 (DU-145) of 153 nM, a GI50 (MCF7) of 36 nM and a GI50 (MDA-MB-231) of 299 nM. For the same compound, the GI50 (BT-549) was 348 nM.
With `COc1ccc(/C(C#N)=C/c2cc3ccccc3[nH]2)cc1OC` the GI50 (HL-60(TB)) was 34 nM, the GI50 (K562) was 39 nM and the GI50 (MOLT-4) was 84 nM. The GI50 (RPMI-8226) was 151 nM, the GI50 (NCI-H226) was 399 nM and the GI50 (NCI-H23) was 236 nM. The GI50 (NCI-H460) was 53 nM, the GI50 (COLO 205) was 232 nM and the GI50 (HCC 2998) was 366 nM. The GI50 [1] was 44 nM, the GI50 [2] was 48 nM and the GI50 (HT-29) was 48 nM. It also gave a GI50 (KM12) of 76 nM, a GI50 (SW-620) of 42 nM and a GI50 (SF-268) of 1480 nM. It also gave a GI50 (SF-295) of 36 nM, a GI50 (SF-539) of 47 nM and a GI50 (SNB-19) of 189 nM. The GI50 (SNB-75) was 36 nM, the GI50 (U-251) was 75 nM and the GI50 (LOX IMVI) was 64 nM. The GI50 (MDA-MB-435) was 21 nM, the GI50 (SK-MEL-5) was 142 nM and the GI50 [3] was 38 nM. The GI50 (IGROV-1) was 482 nM, the GI50 [4] was 34 nM and the GI50 [5] was 735 nM. For the same compound, the GI50 [6] was 471 nM, the GI50 [7] was 326 nM and the GI50 [8] was 40 nM. For the same compound, the GI50 (SK-OV-3) was 394 nM, the GI50 (786-0) was 602 nM and the GI50 (A498) was 40 nM. It also gave a GI50 (CAKI-1) of 103 nM, a GI50 (RXF 393) of 151 nM and a GI50 (SN12C) of 779 nM. The GI50 (TK-10) was 5.56 µM, the GI50 [9] was 71 nM and the GI50 [10] was 62 nM. The GI50 (DU-145) was 206 nM, the GI50 (MCF7) was 289 nM and the GI50 (MDA-MB-231) was 291 nM. For the same compound, the GI50 (BT-549) was 97.8 nM.
